According to paper PMC11382152 (The Journal of Organic Chemistry, 2024):
Converted amounts (≈) assume the structure as drawn.

Tests used:
Assay in all cases: MIC assay
Assay type in all cases: cell-based
[1] = system: Staphylococcus epidermidis ATCC 14990; conditions: ATCC14990
Summary of the method: (§1)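 Test compounds were prepared as trifluoroacetate salts and assayed for MIC against a Gram-positive panel: B. subtilis, S. epidermidis, MSSA and MRSA. E. coli served as the Gram-negative negative-control organism. The natural parent peptide and vancomycin served as positive controls.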

[2] = system: Bacillus subtilis ATCC 6051; conditions: ATCC6051
Summary of the method: as §1

[3] = system: Escherichia coli ATCC 10798; conditions: ATCC10798
Summary of the method: as §1

## CN[C@H](CC(C)C)C(=O)N[C@H]1C(=O)N[C@@H](CC(N)=O)C(=O)N[C@H]2C(=O)N[C@H]3C(=O)N[C@H](C(=O)N[C@H](C(=O)O)c4cc(O)cc(O)c4-c4cc3ccc4O)[C@H](O)c3ccc(c(Cl)c3)Oc3cc2cc(c3O[C@@H]2O[C@H](CO)[C@@H](O)[C@H](O)[C@H]2O[C@H]2C[C@](C)(N)[C@H](O)[C@H](C)O2)Oc2ccc(cc2Cl)[C@H]1O [vancomycin]
[1]
  MIC: 2 µg/mL (≈ 1.38 µM)
[2]
  MIC: 0.125 to 0.25 µg/mL (≈ 0.0863 to 0.173 µM)
[3]
  MIC: > 32 µg/mL
